Reference: article PMC6904115 (Neuropharmacology, 2019)
Entries after “also recorded” stand apart in the source; their conditions may differ.

Assays:
Y1 receptor [1] = molecular target: T1, Y1 receptor (Rattus norvegicus, UniProt P21555); assay: Y1 receptor internalization; type: cell-based; conditions: for Y1 receptor internalization / NPY release by chemical stimulus, summary: spinal cord slices
T1 sequence (P21555 1-382): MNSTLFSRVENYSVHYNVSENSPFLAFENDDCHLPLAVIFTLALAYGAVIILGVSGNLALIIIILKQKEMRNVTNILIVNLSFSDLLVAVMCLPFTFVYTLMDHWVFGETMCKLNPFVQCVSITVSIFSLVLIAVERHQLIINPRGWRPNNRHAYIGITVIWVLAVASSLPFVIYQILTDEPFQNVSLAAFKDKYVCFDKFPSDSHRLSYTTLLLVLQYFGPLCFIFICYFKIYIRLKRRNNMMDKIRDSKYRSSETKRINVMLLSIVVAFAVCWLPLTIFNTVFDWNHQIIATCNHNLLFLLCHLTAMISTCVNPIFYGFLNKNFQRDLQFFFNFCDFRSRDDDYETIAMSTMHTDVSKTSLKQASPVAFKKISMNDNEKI

[2] = tested on: substance P release in the dorsal horn; conditions: ref Chen et al., cited from earlier work
Y1 receptor [3] = molecular target: T1, Y1 receptor; type: cell-based; conditions: with 100 nM NPY; each inhibitor 10 μM; 35 °C, 10 min
Y1 receptor [4] = molecular target: T1, Y1 receptor; assay: Y1 receptor internalization induced by capsaicin stimulation of the dorsal root; type: cell-based
Procedure, shortened: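 Rat lumbar (L2-L4) slices, 400 μm, keeping one >8 mm dorsal root; recovered 1 h at 35 °C in aCSF (5 mM KCl). Root sealed with grease into side compartment of aCSF + 1 μM capsaicin, 10 min, while slice superfused at 35 °C; 10 min further superfusion, immersion-fixed, 25 μm cryosections, Y1 antiserum 1:500, confocal. Ipsilateral vs contralateral; repeated-measures 2-way ANOVA, Holm-Sidak.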

[5] = tested on: opioid release in spinal cord slices; conditions: cited from earlier work
[6] = tested on: inhibitory interneurons in the dorsal horn; conditions: four classes of inhibitory interneurons; ref Polgar et al. (2013); cited from earlier work
MOR = conditions: ref Song and Marvizon, 2003a; cited from earlier work
NK1R = conditions: compared with endogenous opioids; ref Marvizon et al., 2003b; cited from earlier work
Y1 receptor [7] = molecular target: T1, Y1 receptor; type: cell-based

## O=C(Nc1ncnc2c1ncn2[C@@H]1O[C@@H]2COP(=O)(O)OC2C1O)c1ccccc1 (stereo in doubt) [6-Bnz-cAMP, 6-benzoyl-3′,5′-cyclic monophosphate]
Y1 receptor [1]; 10 nM, 60 min, 35 °C
  Y1 receptor internalization by protein kinase A activator: induced a substantial amount of Y1 receptor internalization
Y1 receptor [1]
  Y1 receptor internalization / NPY release by chemical stimulus, summary: induced Y1 receptor internalization

## Nc1ncnc2c1nc(Br)n2[C@@H]1O[C@@H]2COP(=O)(O)O[C@H]2[C@H]1O [8-Br-cAMP, 8-bromoadenosine-3′,5′-cyclic monophosphate]
[2]; dorsal horn, 2018
  substance P release by cell-permeable cAMP analogs: induce substance P release

## CC(N)C(=O)N1CCCC1C#N (stereo not drawn) [Ala-Pyrr-CN, alanine-pyrrolidine-nitrile]
Y1 receptor [3]
  effect on NPY-induced Y1 receptor internalization: did not significantly increase NPY-induced Y1 receptor internalization

## CC1(C)C(=O)N=C2C1=C(O)C(=O)c1ccccc12 [BVT948, 4-hydroxy-3,3-dimethyl-2H-benz[g]indole-2,5(3H)-dione]
Y1 receptor [1]; 10 μM BVT948 60 min, then 10 μM NMDA + D-serine 2 min, 8 min aCSF
  Y1 receptor internalization after BVT948 preincubation and NMDA+D-Ser: also released NPY
[2]; 2014b, Chen et al., 2010
  substance P release by BVT948: increases substance P release

## N#Cc1cc2[nH]c(=O)c(=O)[nH]c2cc1[N+](=O)[O-] [CNQX]
Y1 receptor [1]; 10 μM CNQX with 1 μM capsaicin, 10 min, whole slice
  effect on capsaicin-induced Y1R internalization: decreased the Y1R internalization induced by capsaicin to near control levels
Y1 receptor [4]; slice superfused with 10 μM CNQX 10 min, 1 μM capsaicin on dorsal root
  effect on dorsal root capsaicin-induced Y1 internalization: blocked; also recorded: eliminated the effect of capsaicin

## [Cl-].[K+] [KCl]
Y1 receptor [1]; 30 mM KCl 2 min, then 8 min aCSF, 35 °C
  neurons with Y1 receptor internalization, KCl: > 80%
Y1 receptor [1]
  Y1 receptor internalization / NPY release by chemical stimulus, summary: induced Y1 receptor internalization
[5]; 30 mM KCl, 2 min, spinal cord slices, ref Chen et al., 2008
  opioid release by KCl: induced abundant opioid release

## COc1cc(CNC(=O)CCCC/C=C/C(C)C)ccc1O [capsaicin]
Y1 receptor [1]; 1 μM capsaicin, 10 min, whole slice, 35 °C
  neurons with Y1 receptor internalization, capsaicin: approximately 50%
Y1 receptor [1]
  Y1 receptor internalization / NPY release by chemical stimulus, summary: induced Y1 receptor internalization
Y1 receptor [4]; 1 μM capsaicin on dorsal root (side chamber), 10 min
  Y1 receptor internalization by dorsal root capsaicin: induced NPY release; also recorded: evoked substantial Y1 receptor internalization, which was significantly higher than in control slices
[5]; dorsal horn, ref Song and Marvizon, 2003b
  opioid release by capsaicin: not opioid release
[6]
  pERK induction: induced pERK only in the galanin and NPY neurons

## Ile-Pro-Ile
Y1 receptor [3]
  effect on NPY-induced Y1 receptor internalization: did not significantly increase NPY-induced Y1 receptor internalization

## Leu-enkephalin
MOR
  reduction by peptidases of potency to induce MOR internalization: two orders of magnitude

## formalin
[6]
  pERK induction: induced pERK only in the galanin and NPY neurons

## substance P
NK1R
  cleavage by peptidases: much less readily

## ω-conotoxin MVIIC
Y1 receptor [7]
  effect on electrically evoked Y1 receptor internalization, ipsilateral: decreased
